Results taken from ChEMBL document CHEMBL1121364, “Nucleoside conjugates as potential antitumor agents. 3. Synthesis and antitumor activity of 1-(beta-D-arabinofuranosyl)cytosine conjugates of corticosteroids” (1980).

Experiments:
L1210 [1] = experiment: Antitumor activity in the mice with intraperitoneal implanted L1210 lymphoid leukemia at the dose of 75 mg/kg/day x 5 was determined as mean survival of treated group compared to untreated; 18.5/9.5; type: functional, Mus musculus
L1210 [2] = experiment: Antitumor activity in the mice with intraperitoneal implanted L1210 lymphoid leukemia at the dose of 50 mg/kg/day x 5 was determined as mean survival of treated group compared to untreated; 19/8; type: functional, Mus musculus
Outline: (§1)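 C3D2F1/J female mice (C3H/HeJ female × DBA/2J male), groups of six to eight, average weight 25 g. Inoculated ip with 1 × 10^6 L1210 ascites cells taken from DBA/2Ha donor mice bearing 3-5 day old tumors. Compounds were dissolved in 0.154 N NaOH, neutralized with 0.154 N HCl (final 0.9% NaCl), and given ip daily for 5 days from 24 h post-implant. Median survival T/C; ILS = (T/C − 1) × 100; 30-day survivors counted.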

L1210 [3] = experiment: Antitumor activity in the mice with intraperitoneal implanted L1210 lymphoid leukemia at the dose of 25 mg/kg/day x 5 was determined as mean survival of treated group compared to untreated; 16/8.5; type: functional, Mus musculus; outline: as §1
L1210 [4] = experiment: Antitumor activity in mice with intraperitoneal implanted L1210 lymphoid leukemia at the dose 75 mg/kg/day x 5 was determined as weight change (g/mouse) on 8th day; type: functional
Outline: (§2)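 C3D2F1/J female mice (C3H/HeJ × DBA/2J), groups of six to eight, average 25 g, inoculated ip with 1 × 10^6 L1210 ascites cells taken from DBA/2Ha donor mice carrying 3-5 day tumors. Compound dissolved in 0.154 N NaOH, then neutralized with 0.154 N HCl to give 0.9% NaCl. Given ip daily for 5 consecutive days starting 24 h after implantation. Body weight change per mouse recorded on day 8.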

L1210 [5] = experiment: In Vitro evaluation for the antiproliferative activity by observing the growth inhibition of L1210 lymphoid leukemia cells in culture at 72 hour; type: functional, Mus musculus
Outline: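 Growth of L1210 lymphoid leukemia cells in culture measured by Trypan blue exclusion of viable cells after 72 h of drug exposure. ED50 is the concentration giving 50% growth inhibition. In some runs the compound was first preincubated in medium at 37 °C for 24 or 48 h before the assay.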

L1210 [6] = experiment: Antitumor activity in mice with intraperitoneal implanted L1210 lymphoid leukemia at the dose 25 mg/kg/day x 5 was determined as weight change (g/mouse) on 8th day; type: functional; outline: as §2
L1210 [7] = experiment: Antitumor activity in mice with intraperitoneal implanted L1210 lymphoid leukemia at the dose 50 mg/kg/day x 5 was determined as weight change (g/mouse) on 8th day; type: functional; outline: as §2
L1210 [8] = experiment: Antitumor activity in the mice with intraperitoneal implanted L1210 lymphoid leukemia at the dose 25 mg/kg/day x 5 was determined and number of animals survived on 30 th day were reported; 0/8; type: functional, Mus musculus
Outline: (§3)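 Female C3D2F1/J mice (C3H/HeJ × DBA/2J), groups of six to eight, average weight 25 g. Each mouse got 1 × 10^6 L1210 ascites cells ip, taken from DBA/2Ha donor mice bearing 3-5 day tumors. Compound was dissolved in 0.154 N NaOH and neutralized with 0.154 N HCl (final 0.9% NaCl). Dosed ip daily ×5, starting 24 h after implant. Recorded body weight change on day 8, survival range, median survival and 30-day survivors. ILS = (T/C − 1) × 100.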

L1210 [9] = experiment: Antitumor activity in the mice with intraperitoneal implanted L1210 lymphoid leukemia at the dose 50 mg/kg/day x 5 was determined as Survival time in days; Range is 17-24 days; type: functional, Mus musculus; outline: as §3
L1210 [10] = experiment: Antitumor activity in the mice with intraperitoneal implanted L1210 lymphoid leukemia at the dose 50 mg/kg/day x 5 was determined and number of animals survived on 30 th day were reported; 0/8; type: functional, Mus musculus; outline: as §3
L1210 [11] = experiment: Antitumor activity in the mice with intraperitoneal implanted L1210 lymphoid leukemia at the dose 75 mg/kg/day x 5 was determined and number of animals survived on 30 th day were reported; 1/8; type: functional, Mus musculus; outline: as §1
L1210 [12] = experiment: Antitumor activity in the mice with intraperitoneal implanted L1210 lymphoid leukemia at the dose 50 mg/kg/day x 5 was determined as percentage increase in the life span as compared with control tumor bearers; type: functional; settings: Mus musculus, L1210, ip; outline: as §1
L1210 [13] = experiment: Antitumor activity in the mice with intraperitoneal implanted L1210 lymphoid leukemia at the dose 75 mg/kg/day x 5 was determined as percentage increase in the life span as compared with control tumor bearers; type: functional; settings: Mus musculus, L1210, ip; outline: as §1
L1210 [14] = experiment: Antitumor activity in the mice with intraperitoneal implanted L1210 lymphoid leukemia at the dose 25 mg/kg/day x 5 was determined as Survival time in days; Range is 8-21 days; type: functional, Mus musculus; outline: as §3
L1210 [15] = experiment: Antitumor activity in the mice with intraperitoneal implanted L1210 lymphoid leukemia at the dose 25 mg/kg/day x 5 was determined as percentage increase in the life span as compared with control tumor bearers; type: functional; settings: Mus musculus, L1210, ip; outline: as §3
L1210 [16] = experiment: Antitumor activity in the mice with intraperitoneal implanted L1210 lymphoid leukemia at the dose 75 mg/kg/day x 5 was determined as Survival time in days; Range is 14- >45 days; type: functional, Mus musculus; outline: as §1
L1210 [17] = experiment: Antitumor activity in the mice with intraperitoneal implanted L1210 lymphoid leukemia at the dose of 19.1 and 26 mg/kg/day x 5 was determined as mean survival of treated group compared to untreated; 10.5/10; type: functional, Mus musculus; outline: as §1
L1210 [18] = experiment: Antitumor activity in mice with intraperitoneal implanted L1210 lymphoid leukemia at the dose 9.2 and 12.6 mg/kg/day x 5 was determined as weight change (g/mouse) on 8th day; type: functional; outline: as §3
L1210 [19] = experiment: Antitumor activity in the mice with intraperitoneal implanted L1210 lymphoid leukemia at the dose of 9.2 and 12.6 mg/kg/day x 5 was determined as mean survival of treated group compared to untreated; 16.5/11; type: functional, Mus musculus
L1210 [20] = experiment: Antitumor activity in mice with intraperitoneal implanted L1210 lymphoid leukemia at the dose 19.1 and 26 mg/kg/day x 5 was determined as weight change (g/mouse) on 8th day; type: functional; outline: as §3
L1210 [21] = experiment: Antitumor activity in the mice with intraperitoneal implanted L1210 lymphoid leukemia at the dose 9.2 and 12.6 mg/kg/day x 5 was determined as Survival time in days; Range is 13-23 days; type: functional, Mus musculus; outline: as §1
L1210 [22] = experiment: Antitumor activity in the mice with intraperitoneal implanted L1210 lymphoid leukemia at the dose 19.1 and 26 mg/kg/day x 5 was determined and number of animals survived on 30 th day were reported; 0/8; type: functional, Mus musculus; outline: as §3
L1210 [23] = experiment: Antitumor activity in the mice with intraperitoneal implanted L1210 lymphoid leukemia at the dose 9.2 and 12.6 mg/kg/day x 5 was determined as percentage increase in the life span as compared with control tumor bearers; type: functional, Mus musculus; outline: as §1
L1210 [24] = experiment: Antitumor activity in the mice with intraperitoneal implanted L1210 lymphoid leukemia at the dose 9.2 and 12.6 mg/kg/day x 5 was determined and number of animals survived on 30 th day were reported; 0/6; type: functional, Mus musculus; outline: as §1
L1210 [25] = experiment: Antitumor activity in the mice with intraperitoneal implanted L1210 lymphoid leukemia at the dose 19.1 and 26 mg/kg/day x 5 was determined as percentage increase in the life span as compared with control tumor bearers; type: functional, Mus musculus; outline: as §3
L1210 [26] = experiment: Antitumor activity in the mice with intraperitoneal implanted L1210 lymphoid leukemia at the dose 19.1 and 26 mg/kg/day x 5 was determined as Survival time in days; Range is 9-12 days; type: functional, Mus musculus; outline: as §3

## C[C@]12CC[C@H]3[C@@H](CCC4=CC(=O)CC[C@@]43C)[C@@H]1CC[C@@H]2C(=O)COP(=O)(O)OC[C@H]1O[C@@H](n2ccc(N)nc2=O)[C@@H](O)[C@@H]1O
L1210 [1]
  T/C: 18.5
L1210 [2]
  T/C: 19
L1210 [3]
  T/C: 16
L1210 [4]
  Weight change: -0.09 g mouse-1
L1210 [5]
  ED 50: 0.05 µM
L1210 [6]
  Weight change: -0.54 g mouse-1
L1210 [7]
  Weight change: -0.94 g mouse-1
L1210 [8]
  Survivors: 0
L1210 [9]
  Survival time: 17 days
L1210 [10]
  Survivors: 0
L1210 [11]
  Survivors: 1
L1210 [12]
  ILS at 50 mg/kg/day: 138%
L1210 [13]
  ILS at 75 mg/kg/day: 95%
L1210 [14]
  Survival time: 8 days
L1210 [15]
  ILS at 25 mg/kg/day: 88%
L1210 [16]
  Survival time: 14 days

## C[C@]12CC[C@H]3[C@@H](CCC4=CC(=O)CC[C@@]43C)[C@@H]1CC[C@@H]2C(=O)O.Nc1ccn([C@@H]2O[C@H](CO)[C@@H](O)[C@@H]2O)c(=O)n1
L1210 [17]
  T/C: 10.5
L1210 [18]
  Weight change: -3.58 g mouse-1
L1210 [19]
  T/C: 16.5
L1210 [20]
  Weight change: -4.25 g mouse-1
L1210 [21]
  Survival time: 13 days
L1210 [22]
  Survivors: 0
L1210 [23]
  ILS: 50%
L1210 [24]
  Survivors: 0
L1210 [25]
  ILS: 5%
L1210 [26]
  Survival time: 9 days
